Assay: Toxicity liver stage against HepG2, at 10uM
Type: cell-based
Set-up: test concentration 10 uM, cell line HepG2-A16-CD81EGFP
Conditions: human, HepG2-A16-CD81EGFP cells; read-out: INHIBITION
Method in brief: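 Uninfected HepG2-A16-CD81EGFP cells, 3 × 10^3 per well, 1536-well, plated on prespotted compound at 10 μM final, parasite-free screening media added to match infected plates; puromycin 10 μM positive, DMSO 0.5% negative; run in parallel with 48 h PbLuc assay at 37 °C, 5% CO2; viability by CellTiter-Glo luminescence, normalized to controls.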

| SMILES | cytotoxicity at 10 µM |
| --- | --- |
| N#Cc1c(-c2ccccc2)csc1N | 2.42% |
| c1ccc2c(c1)COC1(CCCC1)N2 | 10.4% |
| Cc1noc([C@@H]2C[C@H](NC(=O)NC(C)C)CN2C)n1 | -10.1% |
| CC(C)CC1CC(=O)Nc2c1cnn2Cc1ccco1 (stereo not given) | -2.75% |
| Cc1cc(CN2CCC(CNS(=O)(=O)c3ccc(C)s3)CC2)c(C)o1 | 3.39% |
| O=C(Nc1cccnc1)C1CCCN(c2cc(-n3cccn3)ncn2)C1 (stereo not given) | -5.36% |
| COc1cccc(CN2C[C@H]3CCNCC[C@H]3S2(=O)=O)c1 | -8.81% |
| c1csc(CN2C[C@H]3CCC[C@@]3(COCC3CCOCC3)C2)n1 | -1.99% |
| O=C(NC1CC1)C1CCN(c2nc3nc[nH]c(=O)c3s2)CC1 | -6.5% |
| CCn1nc(C)c2c1cnn2CC(=O)NC(C)c1cccc(OC)c1 (stereo not given) | 25.8% |
| Cc1cc(=O)n(CC(=O)NCC2CCCO2)c(-c2ccc(F)cc2)n1 (stereo not given) | -10.8% |
| O=C(Cc1ccccc1)NCc1ccc(-c2ccccc2C(=O)O)cn1 | -11.5% |
| Cc1ccnc(C2CCN(C(=O)c3cnn(C)c3)CC2)n1 | -4.15% |
| CC(=O)N[C@@H]1CN(C(=O)CC2CC2)C[C@H]1O | -7.1% |
| CC(=O)N1CCC(c2cnc(-c3c(C)n[nH]c3C)cn2)CC1 | -17.1% |
| CN1CCCC(CCCc2cccnc2)(C(N)=O)C1 (stereo not given) | -7.86% |
| Cc1nc(Nc2ccccn2)cc(C2CCCN2Cc2ncc[nH]2)n1 (stereo not given) | -3.11% |
| CC(C)c1nccn1-c1cccc(C2CCCN(S(=O)(=O)N(C)C)C2)n1 (stereo not given) | -3.11% |
| O=C(c1cnccn1)N1CCCC(c2cccc(-n3ccnc3)n2)C1 (stereo not given) | -9.08% |
| O=C(c1ccc(Cl)cc1)N1CCn2c(nn(-c3ccncc3)c2=O)C1 | 27.5% |
| COC(C)c1cccc(NCc2cccs2)c1 (stereo not given) | -8.94% |
| COCCCN1Cc2cccc(NC(=O)c3ccccc3Cl)c2C1 | -4.34% |

| SMILES | cytotoxicity at 10 µM |
| --- | --- |
| O=C(c1ccc(-n2cccn2)nc1)N1CCC(c2ccc(O)cc2)CC1 | 11.7% |
| Cc1ncc(CNC(CCO)C2CCCCC2)s1 (stereo not given) | -48.7% |
| Cc1nc(CNc2cccc(Cl)c2Cl)cs1 | 11.4% |
| COCCOCCNC(=O)c1ccc(N2CCC(C)=N2)cc1 | 7.42% |
| Cc1noc(CCCC(=O)N2CCCCC2CNS(C)(=O)=O)n1 (stereo not given) | -0.88% |
| O=C(CCc1ccncc1)N1CCc2cc(Cl)cc(Cl)c2C1 | -24.3% |
| CC(C)(C)n1ncc2c1CCCC2NCc1ccsc1 (stereo not given) | 3.59% |
| O=C(COc1cccc2c1CCC2=O)NCc1ccccc1Cl | -3.46% |
| Cc1ncsc1CNCC(C)c1nc2ccccc2o1 (stereo not given) | 4.17% |
| CCN1CCN(c2ccc(C(=O)NC(C)CCOC)cc2)CC1 (stereo not given) | 8.7% |
| CCN1CCN(C(=O)NCc2cccc(-c3cnn(C)c3)c2)CC1 | -10% |
| CCN(C)C(=O)CCN(C)Cc1cnc(C)s1 | 4.04% |
| CN(C(=O)c1ccc(S(=O)(=O)NC(C)(C)C)cc1)C1(C#N)CCC1 | 3.07% |
| Cc1nc(C)c(CCNc2ccc(S(N)(=O)=O)cc2C#N)s1 | -62.2% |
| COc1cccc(CC2CCCN2CCCO)c1 (stereo not given) | -37.5% |
| CN(CC1CCN(CCO)CC1)CC(O)c1ccc(F)c(F)c1 (stereo not given) | -51.5% |
| CCc1noc(CN(CC(=O)N2CCCCC2)c2ccc(C)cc2)n1 | -3.24% |
| COc1ccc(CN(C)C(=O)CCC(=O)c2cccs2)c(OC)c1OC | -10.7% |
| Cc1cc(N2CCN(C(=O)c3cc(Cl)c[nH]3)CC2)nc(N)n1 | -6.28% |
| N#CCSCCCN1CCCN(C(=O)c2ccccc2)CC1 | -3.74% |
| C[C@@H]1CN(C(=O)[C@H]2CCCO2)C[C@]12CCN(c1ccsc1)C2=O | -77.8% |
| O=C(c1ccncc1)N1CCc2ncnc(C3CCOC3)c2CC1 (stereo not given) | -73.2% |

| SMILES | cytotoxicity at 10 µM |
| --- | --- |
| COCC(=O)N1CCO[C@H]2[C@H](OC)CC[C@@H]21 | 6.61% |
| c1ccc(C[C@H]2CN(Cc3nccs3)CC[C@H]2OCC2CC2)cc1 | 5.27% |
| O=C(CC1CC1)N1CCC2(CC1)CN(c1ncccn1)CCO2 | 1.49% |
| O=C(NCCn1cccc1)C(c1cccnc1)N1CCCC1 (stereo not given) | -54.5% |
| CCc1ccc(CN2CCN(c3ncc(Cl)cn3)CC2)nc1 | 8.45% |
| CC(C)[C@@H]1CN(Cc2ccsc2)C[C@H]1NS(=O)(=O)N(C)C | -23.5% |
| CN1CCN(c2cc(Sc3cccs3)nc(N)n2)CC1CCO (stereo not given) | 1.31% |
| CNC(=O)C1CCN(c2nccc(CCC(F)(F)F)n2)C1 (stereo not given) | -11.4% |
| O=C(Nc1ccc2scnc2c1)N1CCN([C@H]2CCCC[C@@H]2O)CC1 | -53.6% |
| CN(Cc1cc2n(n1)CCN(C(=O)[C@H]1CCCO1)C2)Cc1nccs1 | 7.92% |
| O=C(C1CCCC1)N1CCC(Nc2ccncn2)CC1 | -57.7% |
| CC(C)c1nnsc1CN1CCc2[nH]nc(-c3ccc(Cl)cc3)c2C1 | -10.3% |
| CNc1ccnc(NCCC(=O)Nc2ccccc2OC)n1 | -1.62% |
| CCn1ncnc1CN(CCOC)Cc1ccc(C)cc1 | -40.2% |
| COc1ccccc1-n1cc(CN2CCN(C)[C@@H]3CS(=O)(=O)C[C@@H]32)cn1 | 14.5% |
| CCCc1cc(CN(C)C2CCSCC2)n[nH]1 | -20.6% |
| COc1cc2nc(NCCNS(C)(=O)=O)cc(C)c2cc1OC | -1.08% |
| CC(C)[C@@H]1CN(C(=O)C2(c3ccccc3)CC2)C[C@H]1C(=O)O | 3.61% |
| CN1CCN(CCC(F)(F)C(F)F)CC12CCNC(=O)CC2 (stereo not given) | -39.7% |
| CCOCCn1c(=O)n(Cc2ccccc2F)c2cc(C(=O)O)cnc21 | -6.46% |
| COCCN1CCC(CN(CC2CCCO2)C(=O)CNC(C)=O)CC1 (stereo not given) | 1.48% |
| O=C(NCc1ccc2c(c1)CCCO2)c1ccc(C2CCNC2)cc1 (stereo not given) | -11.5% |

| SMILES | cytotoxicity at 10 µM |
| --- | --- |
| CN1CC(c2ccccc2)CC2(CCN(Cc3ncc[nH]3)CC2)C1 (stereo not given) | -1.21% |
| Cn1c(CN2CCOCC2)nnc1C1CCN(C(=O)C2CCCC2)CC1 | -17.8% |
| CNC(=O)c1ccc(C2CN(C(=O)c3cncs3)CCO2)nc1 (stereo not given) | -2.7% |
| c1ccc(Oc2ccc(CNCC3CNc4ccnn4C3)cn2)cc1 (stereo not given) | -15.6% |
| Clc1cccc(-c2nc(CNC3CCc4ncnn4C3)co2)c1 (stereo not given) | 2.56% |
| Cc1nnc2n1CCN(C(=O)c1cc(C)n(-c3cccnc3)c1C)C2 | -6.63% |
| Cc1ccc(NC2CCN(C(=O)Cc3cccs3)CC2)nn1 | -6.8% |
| Cc1noc(CN(Cc2cccs2)C2CCS(=O)(=O)C2)n1 (stereo not given) | -3.21% |
| Cc1nn(C)c(N(C)C)c1CNCCC(=O)NC1CCCCC1 | -13.4% |
| Nc1cc2c(nn1)CCN(C(=O)CC1CCCCC1)C2 | -2.78% |
| CS(=O)(=O)NCCN1CCCC1c1ccc(Cl)cc1 (stereo not given) | 3.6% |
| Cc1ccc(C(=O)N(C2CC2)C2CC(=O)NC2=O)cc1F (stereo not given) | -7.33% |
| Cc1ccccc1C1(CNC(=O)CCN2C(=O)CCC2=O)CC1 | -11.8% |
| c1ccc(-n2cc(CN3CCCC3Cn3cncn3)nn2)cc1 (stereo not given) | -0.0716% |
| O=C(c1ccccc1OC1CCCC1)N1CCCC(n2cncn2)C1 (stereo not given) | -0.0581% |
| COCc1ccccc1C(=O)N(C)Cc1ncc(C)c(OC)c1C | -7.55% |
| Cc1noc(C)c1CNC(=O)c1ccc(NC2CC2)nc1 | -3.91% |
| O=C(CCOc1ccccc1)N1CCC(Nc2cccnn2)CC1 | -9.29% |
| CC(C)OCCC(=O)N(C)CCCc1cc(-c2ccccc2)no1 | -15.3% |
| CC(=O)N(Cc1ncc(C(C)C)o1)C1CCN(CCn2cccn2)C1 (stereo not given) | -4.89% |
| Cc1ccccc1CNC(=O)CN1CCN(Cc2nccn2C)CC1 | -5.75% |
| CC(C)NC(=O)C(c1ccccc1)N1CCn2c(nnc2C2CC2)C1 (stereo not given) | -3.3% |

| SMILES | cytotoxicity at 10 µM |
| --- | --- |
| Fc1ccc(OCc2noc(CN3CCc4cncnc4C3)n2)cc1 | 2% |
| CCc1noc(C(C)N2CCC(N3CCCC3)CC2)n1 (stereo not given) | -7.77% |
| CN(C(=O)c1cc(Cl)c[nH]1)C1CCN(c2ccccn2)CC1 | -1.49% |
| CC1CN(CC(=O)NC2CCCC2)CCN1c1ccc2nncn2n1 (stereo not given) | -1.58% |
| CCc1nc(CN2CCN(C(=O)Cc3c(C)noc3C)CC2)cs1 | -0.549% |
| Cc1nc2c(c(NC(C)C)n1)CCN(Cc1cccnc1)CC2 | 6.4% |
| O=C(c1ccccc1-c1ccccc1)N1C[C@@H]2CNC[C@]2(C(=O)O)C1 | -0.265% |
| Cc1cccc(CN2CCc3[nH]nc(C(=O)N4CCNC(=O)C4)c3C2)n1 | 18.2% |
| O=C(NC1CC1)[C@H]1CC[C@@H]2[C@@H](CCN2c2ncc(F)cn2)O1 | -1.65% |
| Cc1n[nH]cc1CNC1CCN(c2ccccc2)CC1 | -52.2% |
| CC[C@@H]1N(CC2CCOCC2)CCC[C@]12CCC(=O)N2 | 18.1% |
| O=C(C1CCC1)N1C[C@@H]2CN(Cc3ccncc3)C(=O)[C@@H]2C1 | -113% |
| Cc1ccc(C(=O)N2CCC3(CC2)CN(c2ccccn2)CCO3)cc1 | -75.4% |
| O=C(NC1CC2(CCN(CCO)CC2)c2ccccc21)c1ccncc1 (stereo not given) | -9.54% |
| Cn1cc(CN2CCCC3(CCN(C(=O)c4cnccn4)C3)C2)cn1 (stereo not given) | -69.6% |
| CNC(=O)c1cc2c(nc1N(C)C)CCN(c1ncc(F)cn1)CC2 | -131% |
| CN(C)CCN1C(=O)CC[C@@H]2[C@H]1CCN2Cc1cccc(C#N)c1 | -89.1% |
| c1ccc(O[C@H]2CO[C@@]3(CCCN(Cc4nccs4)C3)C2)nc1 | -71.3% |
| Cc1ccc(C(=O)N2C[C@H](N3CCOCC3)[C@@H]3OCCC[C@@H]32)cn1 | -108% |
| O=C([C@@H]1COC[C@H]2CN(C3CCCC3)C[C@H]21)N1CCC(F)CC1 | -103% |
| O=C(c1ccccc1)N1C[C@@H]2CCCO[C@@H]2[C@H](N2CCOCC2)C1 | -8.81% |
| CCN1CCc2c(sc3c2C(=O)NC(C=Cc2ccco2)N3)C1 (stereo not given) | -1.07% |

— ChEMBL document CHEMBL4513216, “Probing the Open Global Health Chemical Diversity Library for Multistage-Active Starting Points for Next-Generation Antimalarials” (ACS Infect Dis, 2020)
